In ChEMBL document CHEMBL1157223, “Lupeol long-chain fatty acid esters with antimalarial activity from Holarrhena floribunda” (J Nat Prod, 2006):
Values after ≈ are worked out from the molar mass of the structure shown. Values joined by “and” are separate entries in the source; they are usually repeats but may differ in a detail not shown here. Identical values can stand only once.

How the values were obtained:
Plasmodium falciparum [1] = assay: Antimalarial activity against chloroquine-resistant Plasmodium falciparum FCR3 Gambia as 24 hrs [3H]hypoxanthine uptake; assay type: functional, organism-based; conditions: FCR-3/Gambia
How it was run: (§1)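 Human type B+ erythrocytes at 2% parasitemia and 4% hematocrit in RPMI-1640 (0.5% Albumax II, 16 µM hypoxanthine, HEPES, glucose); after 30 min at 37 °C, drug was added to final 1% parasitemia and 2% hematocrit. Test range 7.8–500 µM, with chloroquine at 3.9–500 nM and final DMSO under 2%. Incubation was 24 h, then [3H]-hypoxanthine for 18–24 h more; filters were counted. IC50 came from curve fitting, quadruplicates, 2–3 runs.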

Plasmodium falciparum [2] = assay: Antimalarial activity after 24 hrs against chloroquine-sensitive Plasmodium falciparum 3D7 by [3H]hypoxanthine uptake; assay type: functional, organism-based; how it was run: as §1
Plasmodium falciparum [3] = assay: Antimalarial activity after 48 hrs against Plasmodium falciparum W2 by [3H]hypoxanthine uptake
Plasmodium falciparum [4] = assay: Antimalarial activity after 48 hrs against Plasmodium falciparum D6 by [3H]hypoxanthine uptake

Compound	IC50 (Plasmodium falciparum [1])	IC50 (Plasmodium falciparum [2])	IC50 (Plasmodium falciparum [3]) [µg/mL]	IC50 (Plasmodium falciparum [4]) [µg/mL]
C=C(C)[C@@H]1CC[C@]2(C)CC[C@]3(C)[C@H](CC[C@@H]4[C@@]5(C)CC[C@H](OC(=O)COCCCCCCCCCCCCCCCCCCCCCCCC)C(C)(C)[C@@H]5CC[C@]43C)[C@@H]12	84 µM and 69000 µg/mL	135 µM		
C=C(C)[C@@H]1CC[C@]2(C)CC[C@]3(C)[C@H](CC[C@@H]4[C@@]5(C)CC[C@H](OC(=O)CC(O)CCCCCCCCCCCCCCCCC)C(C)(C)[C@@H]5CC[C@]43C)[C@@H]12 (stereo not given in full)	269 µM	282 µM		
C=C[C@H]1CN2CC[C@H]1C[C@H]2[C@H](O)c1ccnc2ccc(OC)cc12 [QUININE]			67 (≈ 207 µM)	25 (≈ 77.1 µM)
C=C(C)[C@@H]1CC[C@]2(C)CC[C@]3(C)[C@H](CC[C@@H]4[C@@]5(C)CC[C@H](O)C(C)(C)[C@@H]5CC[C@]43C)[C@@H]12 [LUPEOL]	97 µM and 41000 µg/mL	106 µM and 45000 µg/mL		
OC(c1cc(C(F)(F)F)nc2c(C(F)(F)F)cccc12)C1CCCCN1 (stereo not given) [MEFLOQUINE]			28.5 (≈ 75.3 µM)	2550 (≈ 6740 µM)
